Measured values: article PMC9075791 (RSC Advances, 2019)

Assays:
[1] = cited from earlier work
[2] = Cell-free aggregation assay; format: physicochemical; conditions: for Detected CAC: critical aggregation concentration, 1× HBSS, 20 mM HEPES, pH 7.2; for aggregator / non-aggregator in aggregation assay: real time dose responses
How it was run: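 Assay buffer (1× HBSS, 20 mM HEPES, pH 7.2) was equilibrated in wells of the RWG reader for 1 h. After a 2 min baseline, a compound dilution series (from DMSO stocks, maximum 1‰ final DMSO) was added and wavelength shift was recorded for 1 h. A DMSO range set the background. Responses at a fixed time were plotted against concentration to give the CAC. Each assay was run at least three times.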

[3] = tested on: HT-29 cells; assay: DMR agonism assay; format: cell-based, Human
How it was run: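 HT-29 cells were grown in McCoy's 5A with 10% FBS at 37 °C/5% CO2. They were seeded on RWG biosensor plates for ~24 h to form a monolayer, washed, and held 1 h in HBSS/20 mM HEPES pH 7.2, or in the same buffer with tween-80 for detergent runs. After a 2 min baseline, test compound was added and DMR was monitored for 1 h. The background-corrected maximal amplitude was used. Two independent runs, each at least in duplicate (n = 4).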

[4] = target: Muscarinic M3 receptor (Homo sapiens, UniProt P20309); assay: DMR desensitization assay, M3; format: cell-based; conditions: HT-29 cells; active compounds at concentrations above 50 μM
Sequence of Muscarinic M3 receptor (P20309 whole entry): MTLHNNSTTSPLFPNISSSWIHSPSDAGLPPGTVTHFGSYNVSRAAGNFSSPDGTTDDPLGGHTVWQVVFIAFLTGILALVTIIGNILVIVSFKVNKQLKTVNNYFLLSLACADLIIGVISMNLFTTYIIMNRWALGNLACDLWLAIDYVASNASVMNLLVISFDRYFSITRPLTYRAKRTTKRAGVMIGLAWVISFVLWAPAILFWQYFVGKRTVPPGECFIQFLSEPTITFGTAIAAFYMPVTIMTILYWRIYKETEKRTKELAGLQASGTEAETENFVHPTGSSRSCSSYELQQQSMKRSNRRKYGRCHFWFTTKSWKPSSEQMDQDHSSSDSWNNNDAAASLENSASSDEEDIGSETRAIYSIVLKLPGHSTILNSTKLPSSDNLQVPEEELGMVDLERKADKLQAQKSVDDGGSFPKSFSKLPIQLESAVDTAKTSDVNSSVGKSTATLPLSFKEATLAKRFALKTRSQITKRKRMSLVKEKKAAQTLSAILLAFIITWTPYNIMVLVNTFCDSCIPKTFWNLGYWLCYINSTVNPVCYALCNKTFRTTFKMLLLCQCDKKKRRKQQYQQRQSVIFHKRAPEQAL

Row | SMILES | Detected CAC [2] | aggregator / non-aggregator in aggregation assay [2] | Literature CAC detected by DLS [1] | DMR response (in words) ([3]; to its solubility limit) | inhibition of the DMR response of acetylcholine against muscarinic M3 receptor [4] | DMR response ([3]; at 100 μM)
1 | COc1cc(/C=C/C(=O)CC(=O)/C=C/c2ccc(O)c(OC)c2)ccc1O [Curcumin] | 9.6 µM | aggregator | 17 ([ref. 16]) μM | barely triggered any cellular mass redistributions | did not inhibit | 
2 | O=C(O)c1cccnc1 [Nicotinic acid] |  | non-aggregator |  |  |  | 
3 | COc1cc(O)c2c(c1)C(=O)c1cc(C)cc(O)c1C2=O [Physcion] | Undetected |  | 0.32 ([ref. 16]) μM |  |  | 
4 | COc1cc(C2Oc3cc([C@H]4Oc5cc(O)cc(O)c5C(=O)[C@@H]4O)ccc3OC2CO)ccc1O (some centres unmarked) [Silybin] | 25.2 µM |  | 0.47 ([ref. 16]) μM |  |  | 

Continued, in another order:

Row | Detected CAC [2] | aggregator / non-aggregator in aggregation assay [2] | SMILES | Literature CAC detected by DLS [1] | DMR response (in words) ([3]; to its solubility limit) | inhibition of the DMR response of acetylcholine against muscarinic M3 receptor [4] | DMR response ([3]; at 100 μM)
5 | 42.8 µM |  | O=c1c(-c2ccc(O)cc2)coc2cc(O)cc(O)c12 [Genistein] | <75 ([ref. 12]) μM |  |  | 
6 | 1.6 µM |  | O=c1cc(-c2ccc(O)c(O)c2)oc2cc(O)cc(O)c12 [Luteolin] | <50 ([ref. 12]) μM |  |  | 
7 | 5.7 µM |  | O=c1c(O)c(-c2ccc(O)c(O)c2)oc2cc(O)cc(O)c12 [Quercetin] |  |  | false inhibited | less than 100 pm
